Results from ChEMBL document CHEMBL5649170, “Sustained microglial depletion with CSF1R inhibitor impairs parenchymal plaque development in an Alzheimer's disease model” (Nat Commun, 2019).
The source made the active and inactive calls. No cut-off for these calls is given here.

Key:
[1] = target: T1, Macrophage colony-stimulating factor 1 receptor (Mus musculus) (UniProt P09581); test: In vivo inhibition of CSF1R in wildtype mouse assessed as microglial numbers by measuring number of Iba positive cells per FOV in somatosensory cortex at 75 ppm administered as rodent chow starting from 1.5 months and measured after 5 months by immunolabeling based confocal microscopic analysis (reference value: 218 to 349); format: functional; details: route po, time 3.5 months
T1 sequence (whole entry): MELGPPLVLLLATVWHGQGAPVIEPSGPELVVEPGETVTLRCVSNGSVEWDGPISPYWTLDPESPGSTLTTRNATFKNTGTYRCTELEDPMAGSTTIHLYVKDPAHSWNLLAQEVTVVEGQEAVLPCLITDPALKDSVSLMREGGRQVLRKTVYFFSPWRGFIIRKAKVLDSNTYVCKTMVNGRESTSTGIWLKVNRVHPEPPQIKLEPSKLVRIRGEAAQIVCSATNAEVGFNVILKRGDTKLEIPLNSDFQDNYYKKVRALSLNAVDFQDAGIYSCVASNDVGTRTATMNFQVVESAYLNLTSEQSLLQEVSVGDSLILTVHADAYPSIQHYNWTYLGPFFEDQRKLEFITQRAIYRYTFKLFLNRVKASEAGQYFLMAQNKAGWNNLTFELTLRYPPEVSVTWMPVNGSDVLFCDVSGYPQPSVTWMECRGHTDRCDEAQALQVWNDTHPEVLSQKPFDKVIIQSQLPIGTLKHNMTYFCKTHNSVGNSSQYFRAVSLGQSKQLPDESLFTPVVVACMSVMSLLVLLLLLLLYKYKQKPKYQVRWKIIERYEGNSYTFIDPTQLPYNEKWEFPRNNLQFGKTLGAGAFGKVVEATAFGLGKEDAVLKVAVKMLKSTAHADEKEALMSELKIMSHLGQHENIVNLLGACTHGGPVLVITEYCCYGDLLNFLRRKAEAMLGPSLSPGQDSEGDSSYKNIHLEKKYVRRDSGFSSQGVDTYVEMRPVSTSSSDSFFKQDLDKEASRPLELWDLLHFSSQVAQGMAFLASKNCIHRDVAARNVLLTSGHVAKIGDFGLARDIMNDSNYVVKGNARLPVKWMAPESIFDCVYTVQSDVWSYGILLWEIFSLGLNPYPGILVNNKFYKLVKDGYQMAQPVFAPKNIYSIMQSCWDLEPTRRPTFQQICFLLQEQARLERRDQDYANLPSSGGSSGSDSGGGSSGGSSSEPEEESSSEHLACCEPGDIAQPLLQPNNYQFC

[2] = target: Receptor tyrosine-protein kinase erbB-2 (Homo sapiens, UniProt P04626); test: Inhibition of ERBB2 (unknown origin)
[3] = target: Inhibitor of nuclear factor kappa-B kinase subunit epsilon (Homo sapiens, UniProt Q14164); test: Inhibition of IKBKE (unknown origin)
[4] = target: Serine/threonine-protein kinase Nek2 (Homo sapiens, UniProt P51955); test: Inhibition of NEK2 (unknown origin)
[5] = target: PI3-kinase p110-delta/p85-alpha (Homo sapiens, UniProt O00329); test: Inhibition of PIK3CD/PIK3R1 (unknown origin); format: protein-complex assay
[6] = target: Ribosomal protein S6 kinase alpha-3 (Homo sapiens, UniProt P51812); test: Inhibition of RPS6KA3 (unknown origin)
[7] = target: Tyrosine-protein kinase ZAP-70 (Homo sapiens, UniProt P43403); test: Inhibition of ZAP70 (unknown origin)
[8] = Half-life in male rat at 1.13 mg/kg, iv administered as single dose; format: ADME, organism-based; details: in vivo
[9] = tested on: Mus musculus; test: Antialzheimer activity in 5XFAD mouse assessed as time spent in center zone at 1200 ppm administered as rodent chow for 10 to 24 weeks by Open field test (reference value: 14.9 to 130.9 sec); format: functional; details: route po, time 10-24 weeks
[10] = tested on: Mus musculus; test: Antialzheimer activity in 5XFAD mouse assessed as amyloidbeta42 level in detergent soluble thalamus fraction measured per microgram protein at 1200 ppm administered as rodent chow starting from 1.5 months and measured after 7 months by ELISA (reference value: 0 to 0.271 pg); format: functional; details: route po, time 5.5 months, 4015 h
Procedure, shortened: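 PLX5622 at 1200 ppm in chow given to 5xFAD mice from 1.5 months to 4 or 7 months of age; cortex and thalamus homogenized in TPER (detergent-soluble), pellets re-homogenized in 70% formic acid and spun 100,000 g, 1 h, 4 °C (insoluble); protein by Bradford/Lowry; Aβ species measured by Meso Scale electrochemiluminescence immunoassay, normalized to protein; n = 7–8 per group at 7 months.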

[11] = tested on: Mus musculus; test: Antialzheimer activity in 5XFAD mouse assessed as percent change in claudin-5 intensity of thalamus at 1200 ppm administered as rodent chow starting from 1.5 months and measured after 4 months by immunolabeling analysis relative to control; format: functional; details: route po, time 2.5 months, 1825 h
[12] = tested on: Mus musculus; test: Effect on APP processing pathway in wildtype mouse assessed as ADAM10 protein signal intensity in cortex at 1200 ppm administered as rodent starting from 1.5 months and measured after 7 months (reference value: 37.275 to 230.211 %); format: functional; details: route po, time 5.5 months, 4015 h
[13] = Effect on C1qa gene expression in wild type mouse hippocampus at 1200 ppm administered as rodent chow starting from 1.5 months and measured after 7 months by RNA-Seq analysis (reference value: 17.148 to 23.051 RPKM); format: functional; details: route po, time 5.5 months, 4015 h
Procedure, shortened: (§1)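 WT and 5xFAD mice were treated with 1200 ppm PLX5622 chow or control chow from 1.5 to 7 months of age. Brains were microdissected into cortex, hippocampus and thalamus, and RNA was extracted from tissue powder. Whole-transcriptome RNA-Seq libraries were sequenced, with n = 4 per group per region (48 samples).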

[14] = Effect on Clec7a gene expression in 5XFAD mouse cortex at 1200 ppm administered as rodent chow starting from 1.5 months and measured after 7 months by RNA-Seq analysis (reference value: 2.323 to 6.756 RPKM); format: functional; details: route po, time 5.5 months, 4015 h; procedure, shortened: as §1
[15] = Effect on Cst7 gene expression in 5XFAD mouse hippocampus at 1200 ppm administered as rodent chow starting from 1.5 months and measured after 7 months by RNA-Seq analysis (reference value: 14.615 to 34.909 RPKM); format: functional; details: route po, time 5.5 months, 4015 h
[16] = Effect on Ctsd gene expression in 5XFAD mouse thalamus at 1200 ppm administered as rodent chow starting from 1.5 months and measured after 7 months by RNA-Seq analysis (reference value: 209.488 to 301.760 RPKM); format: functional; details: route po, time 5.5 months, 4015 h
[17] = Effect on Scn1b gene expression in wildtype mouse hippocampus assessed as percent change in Reads Per kilo base per Million mapped reads at 1200 ppm administered as rodent chow starting from 1.5 months and measured after 7 months by RNA-Seq analysis (reference value: 86.853 to […]); format: functional; details: route po, time 5.5 months, 4015 h
[18] = Prevention of Zfp286 gene downregulation in 5XFAD mouse hippocampus assessed as percent change in Reads Per kilo base per Million mapped reads at 1200 ppm administered as rodent chow starting from 1.5 months and measured after 7 months by RNA-Seq analysis (reference value: 71.833 to 84.581 %); format: functional; details: route po, time 5.5 months, 4015 h
[19] = tested on: Mus musculus; test: Antialzheimer activity in 5XFAD mouse assessed as pyroglutamte-3 immunoreactivity in thalamus at 1200 ppm administered as rodent chow for 24 weeks by immunolabeling based confocal microscopic analysis; format: functional, organism-based; details: route po

Sequence of Tyrosine-protein kinase ZAP-70 (P43403 whole entry): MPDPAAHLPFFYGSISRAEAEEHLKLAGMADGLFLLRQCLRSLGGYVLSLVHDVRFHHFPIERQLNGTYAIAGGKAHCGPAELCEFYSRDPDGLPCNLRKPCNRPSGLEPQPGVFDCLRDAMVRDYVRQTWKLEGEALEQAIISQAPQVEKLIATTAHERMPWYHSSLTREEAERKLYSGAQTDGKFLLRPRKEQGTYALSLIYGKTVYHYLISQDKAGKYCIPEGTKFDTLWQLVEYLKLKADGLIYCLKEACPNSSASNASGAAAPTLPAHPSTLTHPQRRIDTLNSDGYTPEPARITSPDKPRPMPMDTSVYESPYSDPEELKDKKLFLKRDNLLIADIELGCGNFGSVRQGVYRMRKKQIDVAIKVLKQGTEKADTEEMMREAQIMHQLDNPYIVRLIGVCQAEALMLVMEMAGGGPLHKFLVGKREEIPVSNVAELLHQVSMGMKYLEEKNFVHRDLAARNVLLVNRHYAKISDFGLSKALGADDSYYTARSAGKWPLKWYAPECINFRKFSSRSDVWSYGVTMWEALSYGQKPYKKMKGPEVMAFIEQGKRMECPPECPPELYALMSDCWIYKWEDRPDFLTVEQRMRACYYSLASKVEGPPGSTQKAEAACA
Sequence of Inhibitor of nuclear factor kappa-B kinase subunit epsilon (Q14164 whole entry): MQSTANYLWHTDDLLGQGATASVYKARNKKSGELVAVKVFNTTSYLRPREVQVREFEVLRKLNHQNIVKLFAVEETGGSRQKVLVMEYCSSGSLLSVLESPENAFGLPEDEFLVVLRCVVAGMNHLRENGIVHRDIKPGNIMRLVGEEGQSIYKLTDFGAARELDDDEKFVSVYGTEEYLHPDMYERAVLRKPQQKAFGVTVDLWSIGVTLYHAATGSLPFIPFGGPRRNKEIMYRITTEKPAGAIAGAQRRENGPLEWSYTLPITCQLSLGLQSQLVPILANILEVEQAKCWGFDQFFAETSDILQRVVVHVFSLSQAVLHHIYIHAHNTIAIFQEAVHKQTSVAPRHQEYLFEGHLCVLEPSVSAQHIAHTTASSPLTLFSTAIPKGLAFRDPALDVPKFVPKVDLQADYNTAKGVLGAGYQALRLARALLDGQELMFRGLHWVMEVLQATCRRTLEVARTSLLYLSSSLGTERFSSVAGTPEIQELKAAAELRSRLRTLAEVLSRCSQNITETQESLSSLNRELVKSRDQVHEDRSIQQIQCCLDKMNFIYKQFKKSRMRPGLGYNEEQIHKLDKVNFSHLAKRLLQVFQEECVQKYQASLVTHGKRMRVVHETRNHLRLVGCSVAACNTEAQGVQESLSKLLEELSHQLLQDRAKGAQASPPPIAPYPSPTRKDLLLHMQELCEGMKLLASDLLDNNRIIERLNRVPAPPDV
Sequence of PI3-kinase p110-delta/p85-alpha (P27986 whole entry): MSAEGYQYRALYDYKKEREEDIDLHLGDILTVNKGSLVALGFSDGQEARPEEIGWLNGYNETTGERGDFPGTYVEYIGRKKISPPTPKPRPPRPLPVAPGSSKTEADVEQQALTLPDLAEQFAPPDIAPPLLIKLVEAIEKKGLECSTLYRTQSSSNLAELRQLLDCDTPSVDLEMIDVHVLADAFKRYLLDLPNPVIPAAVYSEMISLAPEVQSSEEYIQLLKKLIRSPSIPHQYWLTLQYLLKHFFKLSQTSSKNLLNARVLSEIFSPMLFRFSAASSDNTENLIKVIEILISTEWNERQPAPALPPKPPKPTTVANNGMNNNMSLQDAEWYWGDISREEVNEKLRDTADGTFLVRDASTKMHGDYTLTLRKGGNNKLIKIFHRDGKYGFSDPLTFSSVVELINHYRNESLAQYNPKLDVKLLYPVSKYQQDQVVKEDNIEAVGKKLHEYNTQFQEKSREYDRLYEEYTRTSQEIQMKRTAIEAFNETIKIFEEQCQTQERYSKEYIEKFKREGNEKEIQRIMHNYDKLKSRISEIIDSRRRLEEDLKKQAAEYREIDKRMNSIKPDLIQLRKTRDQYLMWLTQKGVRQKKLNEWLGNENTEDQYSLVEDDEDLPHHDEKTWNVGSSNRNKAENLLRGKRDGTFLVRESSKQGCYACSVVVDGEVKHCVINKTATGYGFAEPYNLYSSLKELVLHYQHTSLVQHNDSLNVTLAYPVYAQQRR
Sequence of PI3-kinase p110-delta/p85-alpha (O00329 whole entry): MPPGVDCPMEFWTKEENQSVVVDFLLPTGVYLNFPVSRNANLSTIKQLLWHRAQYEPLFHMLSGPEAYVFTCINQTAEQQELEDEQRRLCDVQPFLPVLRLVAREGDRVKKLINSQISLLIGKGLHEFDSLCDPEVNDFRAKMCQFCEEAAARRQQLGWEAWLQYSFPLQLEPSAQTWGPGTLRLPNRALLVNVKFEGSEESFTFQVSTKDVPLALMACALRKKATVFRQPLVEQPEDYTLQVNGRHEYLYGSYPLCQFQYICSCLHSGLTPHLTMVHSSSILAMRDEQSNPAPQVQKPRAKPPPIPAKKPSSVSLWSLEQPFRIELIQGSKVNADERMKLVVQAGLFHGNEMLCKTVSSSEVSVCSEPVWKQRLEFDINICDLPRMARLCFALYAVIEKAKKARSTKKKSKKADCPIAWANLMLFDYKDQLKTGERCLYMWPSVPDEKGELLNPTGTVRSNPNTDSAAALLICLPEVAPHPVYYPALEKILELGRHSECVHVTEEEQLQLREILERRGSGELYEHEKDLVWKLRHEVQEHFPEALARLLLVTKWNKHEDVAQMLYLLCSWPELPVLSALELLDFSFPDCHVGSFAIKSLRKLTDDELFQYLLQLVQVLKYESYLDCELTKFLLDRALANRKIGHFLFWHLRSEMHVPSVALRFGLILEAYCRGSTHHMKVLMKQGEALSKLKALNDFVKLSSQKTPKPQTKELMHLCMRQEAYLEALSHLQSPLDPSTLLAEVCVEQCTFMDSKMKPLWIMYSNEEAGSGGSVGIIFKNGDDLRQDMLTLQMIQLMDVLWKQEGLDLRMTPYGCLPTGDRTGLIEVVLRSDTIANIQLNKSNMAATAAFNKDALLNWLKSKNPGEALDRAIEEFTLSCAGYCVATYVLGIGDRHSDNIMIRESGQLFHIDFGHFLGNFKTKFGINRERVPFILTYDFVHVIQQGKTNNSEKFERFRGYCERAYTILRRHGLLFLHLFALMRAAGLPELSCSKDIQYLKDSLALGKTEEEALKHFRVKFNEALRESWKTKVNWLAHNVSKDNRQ
Sequence of Ribosomal protein S6 kinase alpha-3 (P51812 whole entry): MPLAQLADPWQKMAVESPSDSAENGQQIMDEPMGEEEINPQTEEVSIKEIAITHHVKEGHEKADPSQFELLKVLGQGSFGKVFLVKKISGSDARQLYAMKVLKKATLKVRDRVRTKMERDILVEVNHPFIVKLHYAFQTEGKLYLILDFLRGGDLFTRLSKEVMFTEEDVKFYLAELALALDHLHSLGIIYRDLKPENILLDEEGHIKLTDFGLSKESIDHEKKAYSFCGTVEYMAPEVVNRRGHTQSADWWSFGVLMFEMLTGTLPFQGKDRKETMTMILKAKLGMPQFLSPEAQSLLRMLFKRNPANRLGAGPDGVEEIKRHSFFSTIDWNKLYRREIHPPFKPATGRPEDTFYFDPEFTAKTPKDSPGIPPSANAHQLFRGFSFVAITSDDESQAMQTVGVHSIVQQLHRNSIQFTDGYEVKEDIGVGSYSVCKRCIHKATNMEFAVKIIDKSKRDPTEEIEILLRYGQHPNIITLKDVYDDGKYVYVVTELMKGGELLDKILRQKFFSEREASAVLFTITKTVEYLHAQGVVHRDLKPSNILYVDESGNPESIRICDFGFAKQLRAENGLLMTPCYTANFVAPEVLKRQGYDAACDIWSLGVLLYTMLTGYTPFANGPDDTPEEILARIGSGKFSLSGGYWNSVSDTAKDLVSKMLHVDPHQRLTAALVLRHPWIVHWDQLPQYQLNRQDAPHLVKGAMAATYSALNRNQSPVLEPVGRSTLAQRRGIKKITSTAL
Sequence of Receptor tyrosine-protein kinase erbB-2 (P04626 whole entry): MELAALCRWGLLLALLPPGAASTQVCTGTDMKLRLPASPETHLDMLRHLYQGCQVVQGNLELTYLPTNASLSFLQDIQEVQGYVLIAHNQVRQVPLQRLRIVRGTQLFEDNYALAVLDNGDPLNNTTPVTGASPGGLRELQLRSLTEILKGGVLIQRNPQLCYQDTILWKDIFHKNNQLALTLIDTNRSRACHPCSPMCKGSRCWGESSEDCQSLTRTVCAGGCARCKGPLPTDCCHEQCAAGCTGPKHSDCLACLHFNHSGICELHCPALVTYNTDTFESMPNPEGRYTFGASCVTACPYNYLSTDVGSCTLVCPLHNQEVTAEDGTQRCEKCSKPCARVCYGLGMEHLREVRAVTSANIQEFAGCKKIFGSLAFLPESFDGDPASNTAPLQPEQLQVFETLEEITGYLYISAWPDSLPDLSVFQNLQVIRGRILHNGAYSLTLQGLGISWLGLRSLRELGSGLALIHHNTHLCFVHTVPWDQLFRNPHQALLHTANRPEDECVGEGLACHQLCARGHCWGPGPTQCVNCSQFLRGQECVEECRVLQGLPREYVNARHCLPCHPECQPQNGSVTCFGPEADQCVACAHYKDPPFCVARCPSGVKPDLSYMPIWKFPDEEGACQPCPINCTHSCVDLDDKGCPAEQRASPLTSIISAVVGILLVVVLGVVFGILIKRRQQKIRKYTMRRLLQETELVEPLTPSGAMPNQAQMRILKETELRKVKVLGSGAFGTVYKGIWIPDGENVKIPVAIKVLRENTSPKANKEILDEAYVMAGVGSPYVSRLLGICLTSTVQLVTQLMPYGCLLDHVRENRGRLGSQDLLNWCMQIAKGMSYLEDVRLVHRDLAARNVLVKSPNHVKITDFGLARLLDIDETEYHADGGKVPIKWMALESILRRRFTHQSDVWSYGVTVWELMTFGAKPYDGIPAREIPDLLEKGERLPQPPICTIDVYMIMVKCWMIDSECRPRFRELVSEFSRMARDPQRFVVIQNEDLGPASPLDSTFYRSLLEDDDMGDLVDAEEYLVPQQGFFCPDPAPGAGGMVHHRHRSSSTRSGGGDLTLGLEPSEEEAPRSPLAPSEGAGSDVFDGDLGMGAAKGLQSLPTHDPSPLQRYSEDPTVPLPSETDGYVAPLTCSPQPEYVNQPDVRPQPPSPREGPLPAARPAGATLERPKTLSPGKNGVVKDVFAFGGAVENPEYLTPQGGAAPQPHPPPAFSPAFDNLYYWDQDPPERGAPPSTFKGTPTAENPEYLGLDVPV

Activity [1] | Structure (SMILES) | IC50 [2] | IC50 [3] | IC50 [4] | IC50 [5] | IC50 [6] | IC50 [7] | half-life [8] | Time [9] | Activity [10] | Activity [11] | Activity [12] | Activity [13] | Activity [14] | Activity [15] | Activity [16] | Activity [17] | Activity [18] | Activity [19]
205 | FC(F)(F)c1ccc(CNc2ccc(Cc3c[nH]c4ncc(Cl)cc34)cn2)cn1 [PEXIDARTINIB] |  |  |  |  |  |  |  |  |  |  |  |  |  |  |  |  |  | 
 | COc1ncc(F)cc1CNc1ccc(Cc2c[nH]c3ncc(C)cc23)c(F)n1 [PLX-5622] | > 1 µM | > 1 µM | > 1 µM | > 1 µM | > 1 µM | > 1 µM | 2.3 h | 32.4 s | 0 pg | 7.551% | 59.835% | 0.17 RPKM | 0.051 RPKM | 2.289 RPKM | 111.226 RPKM | 83.818% | 91.857% | Active
